Experimental data published in ChEMBL document CHEMBL3124758, “Toward new classes of potent antibiotics: synthesis and antimicrobial activity of novel metallosaldach-imidazolium salts” (2014).
In brackets after ≈: the same amount, converted by molar mass. Activity calls are given as the source filed them. No cut-off for these calls is given here.

Key:
[1] = system: Pseudomonas aeruginosa; assay: Antibacterial activity against Pseudomonas aeruginosa ATCC 27853 after 72 hrs by broth micro-dilution method; conditions: ATCC 27853, 72 h
[2] = system: Staphylococcus aureus; assay: Antibacterial activity against Staphylococcus aureus ATCC 25923 after 72 hrs by broth micro-dilution method; format: functional; conditions: ATCC 25923, 72 h
In short: (§1)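 Compounds dissolved in H2O and tested at 2.5, 5, 10 and 20 mg/mL. Each strain was seeded in 1 cm3 nutrient broth, mixed with 9 cm3 melted (45 °C) nutrient agar and poured; 4 mm wells were cut. 100 µL compound solution per well, incubated 72 h at 37 °C, and inhibition zone diameter measured. MIC derived from % inhibition at the four levels. Duplicate, repeated twice; modal values. Ampicillin reference.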

[3] = system: Aspergillus flavus; assay: Antifungal activity against Aspergillus flavus after 72 hrs by broth micro-dilution method; format: functional
In short: (§2)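 Aqueous compound solutions, 2.5 to 20 mg/mL, 100 µL per 4 mm well in nutrient agar seeded from nutrient broth culture (1 cm3 broth with 9 cm3 agar at 45 °C). Plates incubated 72 h at 28 °C and clear-zone diameter measured. MIC taken from inhibition at four concentration levels. Duplicate, repeated twice, modal values. Amphotericin B standard.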

[4] = system: Bacillus subtilis; assay: Antibacterial activity against Bacillus subtilis after 72 hrs by broth micro-dilution method; format: functional
In short: as §1

[5] = system: Escherichia coli; assay: Antibacterial activity against Escherichia coli ATCC 25922 after 72 hrs by broth micro-dilution method; conditions: ATCC 25922, 72 h
[6] = system: Candida albicans; assay: Antifungal activity against Candida albicans NCIM 3100 after 72 hrs by broth micro-dilution method; format: functional
In short: as §2

MIC [1] | MIC [2] | MIC [3] | MIC [4] | MIC [5] | MIC ([6]; NCIM 3100, 72 h) | SMILES | MIC [6]
> 10000 µg/mL | 17.6 µg/mL | inactive | 17.5 µg/mL | 17.1 µg/mL | > 250 µg/mL | Cc1[nH]cc[n+]1Cc1ccc(O)c(/C=N/[C@@H]2CCCC[C@H]2/N=C/c2cc(C[n+]3cc[nH]c3C)ccc2O)c1.[Cl-].[Cl-] (relative stereo) | 
> 5000 µg/mL | 16 µg/mL | inactive | 16.4 µg/mL | 12.2 µg/mL | 85.2 µg/mL | CCCCn1cc[n+](Cc2cc(/C=N/[C@@H]3CCCC[C@H]3/N=C/c3cc(C[n+]4ccn(CCCC)c4)cc(C(C)(C)C)c3O)c(O)c(C(C)(C)C)c2)c1.[Cl-].[Cl-] (relative stereo) | 
 |  | 40 µg/mL (≈ 43.3 µM) |  |  | 80 µg/mL (≈ 86.6 µM) | C[C@@H]1[C@H](O)[C@@H](C)/C=C/C=C/C=C/C=C/C=C/C=C/C=C/[C@H](O[C@@H]2O[C@H](C)[C@@H](O)[C@H](N)[C@@H]2O)C[C@@H]2O[C@](O)(C[C@@H](O)C[C@@H](O)[C@H](O)CC[C@@H](O)C[C@@H](O)CC(=O)O[C@H]1C)C[C@H](O)[C@H]2C(=O)O [AMPHOTERICIN B] | 

The next lines start with the compound.

SMILES | MIC [1] | MIC [2] | MIC [3] | MIC [4] | MIC [5] | MIC ([6]; NCIM 3100, 72 h) | MIC [6]
CCn1cc[n+](Cc2ccc(O)c(/C=N/[C@@H]3CCCC[C@H]3/N=C/c3cc(C[n+]4ccn(CC)c4)ccc3O)c2)c1.[Cl-].[Cl-] (relative stereo) | > 10000 µg/mL | > 250 µg/mL | inactive | 15.2 µg/mL | > 250 µg/mL | > 250 µg/mL | 
CCCCn1cc[n+](Cc2ccc(O)c(/C=N/[C@@H]3CCCC[C@H]3/N=C/c3cc(C[n+]4ccn(CCCC)c4)ccc3O)c2)c1.[Cl-].[Cl-] (relative stereo) | > 5000 µg/mL | 16.2 µg/mL | inactive | 11.2 µg/mL | 16.7 µg/mL | > 250 µg/mL | 
Cc1[nH]cc[n+]1Cc1cc(/C=N/[C@@H]2CCCC[C@H]2/N=C/c2cc(C[n+]3cc[nH]c3C)cc(C(C)(C)C)c2O)c(O)c(C(C)(C)C)c1.[Cl-].[Cl-] (relative stereo) | > 10000 µg/mL | 14.9 µg/mL | inactive | 12.1 µg/mL | 13.3 µg/mL | 55.5 µg/mL | 
CCn1cc[n+](Cc2cc(/C=N/[C@@H]3CCCC[C@H]3/N=C/c3cc(C[n+]4ccn(CC)c4)cc(C(C)(C)C)c3O)c(O)c(C(C)(C)C)c2)c1.[Cl-].[Cl-] (relative stereo) | > 10000 µg/mL | 18.4 µg/mL | inactive | 16 µg/mL | > 250 µg/mL | > 250 µg/mL | 
CC1(C)S[C@@H]2[C@H](NC(=O)[C@H](N)c3ccccc3)C(=O)N2[C@H]1C(=O)O [AMPICILLIN] | > 1000 µg/mL | 12.5 µg/mL (≈ 35.8 µM) | inactive | 20 µg/mL (≈ 57.2 µM) | 15 µg/mL (≈ 42.9 µM) |  | inactive
